# Key:
# [1] = Half life in Sprague-Dawley rat at 3 mg/kg, po; assay type: ADME, organism-based; parameters: dose 3 mg/kg, route oral; details: in vivo
# Method in brief: (§1)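 Single oral dose of 3.0 mg/kg given to Sprague-Dawley rats, n = 6. Plasma concentration–time profiles gave apparent total plasma clearance (CL_z/F), half-life, AUC0–t and peak plasma concentration (Cmax).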
# [2] = (§2) AUC (0 to t) in Sprague-Dawley rat at 3 mg/kg, po; assay type: ADME, organism-based, Plasma; parameters: dose 3 mg/kg, route oral; details: Sprague-Dawley, plasma; method in brief: as §1
# [3] = (§3) Apparent total oral clearance in Sprague-Dawley rat at 3 mg/kg, po; assay type: ADME, organism-based; parameters: dose 3 mg/kg, route oral; details: Sprague-Dawley, in vivo; method in brief: as §1
# Mus musculus [4] = assay: Antidiabetic activity in ICR mouse assessed as reduction in glucose AUC (0 to 120) at 1 mg/kg, po pretreated 30 mins before glucose challenge measured after 120 mins by oral glucose tolerance test relative to control; assay type: functional, organism-based; parameters: dose 1 mg/kg
# Method in brief: (§4)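 Lean ICR mice were dosed orally at 1, 3 or 10 mg/kg 0.5 h before an oral glucose challenge. Blood glucose was followed over 0–120 min, and glucose AUC0–120 min was expressed as percent change versus vehicle control. Data are mean ± SEM, n = 5 per group; P versus control.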
# Mus musculus [5] = assay: Antidiabetic activity in ICR mouse assessed as reduction in glucose AUC (0 to 120) at 3 mg/kg, po pretreated 30 mins before glucose challenge measured after 120 mins by oral glucose tolerance test relative to control; assay type: functional, organism-based; parameters: dose 3 mg/kg; method in brief: as §4
# Mus musculus [6] = assay: Antidiabetic activity in ICR mouse assessed as reduction in glucose AUC (0 to 120) at 10 mg/kg, po pretreated 30 mins before glucose challenge measured after 120 mins by oral glucose tolerance test relative to control; assay type: functional, organism-based; parameters: dose 10 mg/kg; method in brief: as §4
# Cynomolgus monkey [7] = assay: animal or person; details: Macaca fascicularis, po, 5 h, read-out: Inhibition
# [8] = Cmax in Sprague-Dawley rat at 3 mg/kg, po; assay type: ADME, organism-based; parameters: dose 3 mg/kg, route oral; details: in vivo; method in brief: as §1
# Dipeptidyl peptidase 4 = Dipeptidyl peptidase 4 (Homo sapiens, UniProt P27487)
# Rattus norvegicus [9] = assay: as §2; assay type: ADME, organism-based, Plasma; parameters: dose 3 mg/kg, route oral; details: in vivo; method in brief: as §1
# Cynomolgus monkey [10] = assay: animal or person; details: Macaca fascicularis, po, 12 h, read-out: Inhibition
# Rattus norvegicus [11] = assay: as §3; assay type: ADME, organism-based; parameters: dose 3 mg/kg, route oral; details: in vivo; method in brief: as §1
# Cynomolgus monkey [12] = assay: animal or person; details: Macaca fascicularis, po, 9 h, read-out: Inhibition
# Sequence of Dipeptidyl peptidase 4 (P27487 whole entry): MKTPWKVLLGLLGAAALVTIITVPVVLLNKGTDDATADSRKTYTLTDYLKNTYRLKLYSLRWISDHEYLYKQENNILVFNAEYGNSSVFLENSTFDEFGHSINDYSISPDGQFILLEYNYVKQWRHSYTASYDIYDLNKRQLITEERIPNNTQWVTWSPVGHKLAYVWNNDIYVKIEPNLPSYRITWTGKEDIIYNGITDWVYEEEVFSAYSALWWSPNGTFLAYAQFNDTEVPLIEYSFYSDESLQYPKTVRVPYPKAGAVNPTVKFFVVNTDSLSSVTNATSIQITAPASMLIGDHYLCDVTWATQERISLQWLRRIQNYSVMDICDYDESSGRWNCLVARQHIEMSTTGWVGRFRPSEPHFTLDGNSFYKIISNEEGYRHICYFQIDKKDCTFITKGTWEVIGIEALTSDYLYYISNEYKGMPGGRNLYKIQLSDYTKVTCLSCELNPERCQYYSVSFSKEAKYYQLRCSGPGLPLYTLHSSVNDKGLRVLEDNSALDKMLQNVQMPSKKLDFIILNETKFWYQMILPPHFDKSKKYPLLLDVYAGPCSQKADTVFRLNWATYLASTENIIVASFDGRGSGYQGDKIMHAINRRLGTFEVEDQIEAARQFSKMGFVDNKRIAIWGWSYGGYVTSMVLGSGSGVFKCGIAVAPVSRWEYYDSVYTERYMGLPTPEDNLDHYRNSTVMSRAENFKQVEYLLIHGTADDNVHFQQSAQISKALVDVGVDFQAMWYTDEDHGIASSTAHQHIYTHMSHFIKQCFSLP
smiles,measurement,setting,value
CN(C)C(=O)N1C[C@H]2C[C@@H](NCC(=O)N3CCC[C@H]3C#N)C[C@H]2C1,half-life,[1],56.4 min
same,AUC(0-t),[2],68.7 ng·h/mL
same,CL/F,[3],190 mL/min/kg
same,AUC,Mus musculus [4],39.7%
same,AUC,Mus musculus [5],42%
same,AUC,Mus musculus [6],45%
same,inhibition in vivo at 20 mg/kg,Cynomolgus monkey [7],> 75%
same,Cmax,[8],39.4 ng/mL
N#C[C@@H]1CCCN1C(=O)CN[C@@H]1C[C@@H]2CN(C(=O)CO)C[C@@H]2C1,IC50,Dipeptidyl peptidase 4,0.014 µM
N#C[C@@H]1CCCN1C(=O)CNC12CC3CC(CC(O)(C3)C1)C2,AUC,Mus musculus [4],35.8%
same,AUC,Mus musculus [5],41.7%
same,AUC,Mus musculus [6],51.4%
N#C[C@@H]1CCCN1C(=O)CN[C@@H]1C[C@@H]2CN(C(=O)N3CCOCC3)C[C@@H]2C1,IC50,Dipeptidyl peptidase 4,0.05 µM
N#C[C@@H]1CCCN1C(=O)CN[C@@H]1C[C@@H]2CN(C(=O)N3CCCC3)C[C@@H]2C1,IC50,Dipeptidyl peptidase 4,0.039 µM
COC(=O)N1C[C@H]2C[C@@H](NCC(=O)N3CCC[C@H]3C#N)C[C@H]2C1,IC50,Dipeptidyl peptidase 4,0.024 µM
CN(C)C(=O)N1C[C@@H]2C[C@](C)(NCC(=O)N3CCC[C@H]3C#N)C[C@@H]2C1,half-life,[1],195 min
same,AUC,Rattus norvegicus [9],266.3 ng·h/mL
same,inhibition in vivo at 20 mg/kg,Cynomolgus monkey [10],38%
same,CL,Rattus norvegicus [11],847.8 mL/min/kg
same,inhibition in vivo at 20 mg/kg,Cynomolgus monkey [7],> 75%
same,Cmax,[8],165 ng/mL
CC(C)NC(=O)N1C[C@H]2C[C@@H](NCC(=O)N3CCC[C@H]3C#N)C[C@H]2C1,IC50,Dipeptidyl peptidase 4,0.12 µM
N#C[C@@H]1CCCN1C(=O)CN[C@@H]1C[C@@H]2CN(C(=O)N3CCCCC3)C[C@@H]2C1,IC50,Dipeptidyl peptidase 4,0.069 µM
CN(C)C(=O)N1C[C@@H]2C[C@@](C)(NCC(=O)N3CCC[C@H]3C#N)C[C@@H]2C1,half-life,[1],54 min
same,AUC(0-t),[2],120 ng·h/mL
same,inhibition in vivo at 20 mg/kg,Cynomolgus monkey [10],51%
same,CL/F,[3],564 mL/min/kg
same,inhibition in vivo at 20 mg/kg,Cynomolgus monkey [12],> 75%
same,Cmax,[8],146 ng/mL

# Reference: ChEMBL document CHEMBL1158614, “Synthesis and biological evaluation of azobicyclo[3.3.0] octane derivatives as dipeptidyl peptidase 4 inhibitors for the treatment of type 2 diabetes” (Bioorg Med Chem Lett, 2010)
